The term inhibition denotes how much of the control response was suppressed.

The source of these data is ChEMBL document CHEMBL1129264, “Mercaptoacyl dipeptides as orally active dual inhibitors of angiotensin-converting enzyme and neutral endopeptidase” (1996).

The target in assay [1] is T1, Angiotensin-converting enzyme (Rattus norvegicus) (UniProt P47820).
T1 sequence (whole entry): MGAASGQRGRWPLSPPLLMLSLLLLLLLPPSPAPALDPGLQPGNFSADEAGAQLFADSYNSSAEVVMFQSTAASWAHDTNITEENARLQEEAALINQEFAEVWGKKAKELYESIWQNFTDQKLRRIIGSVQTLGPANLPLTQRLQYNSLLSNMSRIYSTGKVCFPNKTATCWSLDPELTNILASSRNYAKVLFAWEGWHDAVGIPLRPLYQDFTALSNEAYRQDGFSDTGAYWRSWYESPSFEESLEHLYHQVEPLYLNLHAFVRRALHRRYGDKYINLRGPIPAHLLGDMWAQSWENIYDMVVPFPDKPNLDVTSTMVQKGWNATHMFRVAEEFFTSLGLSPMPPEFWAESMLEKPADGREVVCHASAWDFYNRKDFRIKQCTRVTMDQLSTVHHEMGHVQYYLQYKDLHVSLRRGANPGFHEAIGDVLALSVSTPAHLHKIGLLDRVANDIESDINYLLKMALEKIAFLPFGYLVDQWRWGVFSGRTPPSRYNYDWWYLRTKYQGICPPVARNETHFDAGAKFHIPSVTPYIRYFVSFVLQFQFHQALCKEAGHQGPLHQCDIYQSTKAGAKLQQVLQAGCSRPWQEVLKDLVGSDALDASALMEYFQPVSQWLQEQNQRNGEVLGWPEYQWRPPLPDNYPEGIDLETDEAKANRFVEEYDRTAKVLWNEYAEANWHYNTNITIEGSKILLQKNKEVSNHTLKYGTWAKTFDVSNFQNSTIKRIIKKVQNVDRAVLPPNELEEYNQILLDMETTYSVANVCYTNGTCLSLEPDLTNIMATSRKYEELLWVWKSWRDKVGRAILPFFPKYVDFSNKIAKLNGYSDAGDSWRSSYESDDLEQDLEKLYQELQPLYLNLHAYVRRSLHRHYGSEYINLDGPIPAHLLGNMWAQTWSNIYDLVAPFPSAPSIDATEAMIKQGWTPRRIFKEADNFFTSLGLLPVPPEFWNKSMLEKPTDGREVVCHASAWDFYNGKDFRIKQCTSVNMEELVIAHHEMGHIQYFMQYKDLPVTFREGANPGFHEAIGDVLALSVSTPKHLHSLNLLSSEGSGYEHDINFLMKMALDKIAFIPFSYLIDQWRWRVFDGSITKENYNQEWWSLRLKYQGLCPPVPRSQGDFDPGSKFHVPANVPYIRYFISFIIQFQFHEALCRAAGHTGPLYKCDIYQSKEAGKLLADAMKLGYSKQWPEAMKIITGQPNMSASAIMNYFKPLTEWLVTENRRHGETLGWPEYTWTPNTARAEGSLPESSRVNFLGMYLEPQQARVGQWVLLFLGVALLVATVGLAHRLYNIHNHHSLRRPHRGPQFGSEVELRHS
In words: Compound was tested for plasma inhibition of Angiotensin I converting enzyme activity in the conscious rat. Expressed as Inhibition of AI pressor response at 4 hr at a dose of 13.5 mg/kg po. More on the design: dose 13.5 mg/kg. The assay is classed as organism-based. The method in brief: (§1)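 Male conscious normotensive Sprague-Dawley rats (275-390 g), prepared under methohexital sodium (75 mg/kg ip) with femoral arterial and venous catheters. The next day, pressor responses to three angiotensin-I challenges (300 ng/kg iv) were recorded. Compound was then given orally and angiotensin-I challenges were repeated at set times. Percent inhibition is relative to the mean of the three baseline responses.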

Assay [2] has as its target T1, Angiotensin-converting enzyme (Rattus norvegicus). In words: Compound was tested for plasma inhibition of Angiotensin I converting enzyme activity in the conscious rat. Expressed as Inhibition of AI pressor response at 6 hr at a dose of 13.5 mg/kg po. In kind it is organism-based. On the set-up: dose 13.5 mg/kg. The method in brief:
as §1

Assay [3] shares this target. In words: Compound was tested for plasma inhibition of Angiotensin I converting enzyme activity in the conscious rat. Expressed as Inhibition of AI pressor response at 1 hr at a dose of 13.5 mg/kg po. The assay is classed as organism-based. More on the design: dose 13.5 mg/kg. The method in brief: (§2)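 Male conscious normotensive Sprague-Dawley rats (275-390 g), given femoral arterial and venous catheters under methohexital sodium (75 mg/kg ip) anesthesia. Next day, pressor responses to three angiotensin-I challenges (300 ng/kg iv) recorded by direct arterial pressure. Compound then dosed orally, and AI challenge repeated at set times. Each post-dose response compared with the mean of the three baseline responses, giving % inhibition.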

Assay [4] has the same target. As to the kind of experiment: Compound was tested for plasma inhibition of Angiotensin I converting enzyme activity in the conscious rat. Expressed as Inhibition of AI pressor response at 2 hr at a dose of 13.5 mg/kg po. In kind it is organism-based. On the set-up: dose 13.5 mg/kg. The method in brief: as §2
Assay [5] has the same target. In words: Compound was tested for plasma inhibition of Angiotensin I converting enzyme activity in the conscious rat. Expressed as Inhibition of AI pressor response at 4 hr at a dose of 14.4 mg/kg po. In kind it is organism-based. More on the design: dose 14.4 mg/kg. The method in brief:
as §1

Assay [6] has the same target. In words: Compound was tested for plasma inhibition of Angiotensin I converting enzyme activity in the conscious rat. Expressed as Inhibition of AI pressor response at 6 hr at a dose of 14.4 mg/kg po. In kind it is organism-based. On the set-up: dose 14.4 mg/kg. The method in brief: as §1
The target is the same in assay [7]. In words: Compound was tested for plasma inhibition of Angiotensin I converting enzyme activity in the conscious rat. Expressed as Inhibition of AI pressor response at 2 hr at a dose of 14.4 mg/kg po. On the set-up: dose 14.4 mg/kg. The assay is classed as organism-based. The method in brief: as §2
For assay [8] the target is unchanged. As to the kind of experiment: Compound was tested for plasma inhibition of Angiotensin I converting enzyme activity in the conscious rat. Expressed as Inhibition of AI pressor response at 1 hr at a dose of 14.4 mg/kg po. In kind it is organism-based. On the set-up: dose 14.4 mg/kg. The method in brief: as §2
For assay [9] the target is unchanged. In words: Compound was tested for plasma inhibition of Angiotensin I converting enzyme activity in the conscious rat. Expressed as Inhibition of AI pressor response at 2 hr at a dose of 14.5 mg/kg po. In kind it is organism-based. More on the design: dose 14.5 mg/kg. The method in brief: as §2
Assay [10] shares this target. As to the kind of experiment: Compound was tested for plasma inhibition of Angiotensin I converting enzyme activity in the conscious rat. Expressed as Inhibition of AI pressor response at 6 hr at a dose of 14.5 mg/kg po. On the set-up: dose 14.5 mg/kg. In kind it is organism-based. The method in brief: as §1
The target is the same in assay [11]. In words: Compound was tested for plasma inhibition of Angiotensin I converting enzyme activity in the conscious rat. Expressed as Inhibition of AI pressor response at 4 hr at a dose of 14.5 mg/kg po. In kind it is organism-based. On the set-up: dose 14.5 mg/kg. The method in brief:
as §1

The target is the same in assay [12]. As to the kind of experiment: Compound was tested for plasma inhibition of Angiotensin I converting enzyme activity in the conscious rat. Expressed as Inhibition of AI pressor response at 1 hr at a dose of 14.5 mg/kg po. In kind it is organism-based. On the set-up: dose 14.5 mg/kg. The method in brief: as §2
For assay [13] the target is unchanged. As to the kind of experiment: Compound was tested for plasma inhibition of Angiotensin I converting enzyme activity in the conscious rat. Expressed as Inhibition of AI pressor response at 1 hr at a dose of 12.1 mg/kg po. More on the design: dose 12.1 mg/kg. In kind it is organism-based. The method in brief: as §2
For assay [14] the target is unchanged. As to the kind of experiment: Compound was tested for plasma inhibition of Angiotensin I converting enzyme activity in the conscious rat. Expressed as Inhibition of AI pressor response at 2 hr at a dose of 12.1 mg/kg po. In kind it is organism-based. More on the design: dose 12.1 mg/kg. The method in brief:
as §2

For assay [15] the target is unchanged. In words: Compound was tested for plasma inhibition of Angiotensin I converting enzyme activity in the conscious rat. Expressed as Inhibition of AI pressor response at 4 hr at a dose of 12.1 mg/kg po. In kind it is organism-based. On the set-up: dose 12.1 mg/kg. The method in brief:
as §2

Assay [16] has the same target. In words: Compound was tested for plasma inhibition of Angiotensin I converting enzyme activity in the conscious rat. Expressed as Inhibition of AI pressor response at 6 hr at a dose of 12.1 mg/kg po. In kind it is organism-based. On the set-up: dose 12.1 mg/kg. The method in brief: as §1
In assay [17] the test system is Rattus norvegicus. In words: Plasma ANF Concentration in the Conscious Rat at a dose of 11.7(po)mg/kg at 1 h. In kind it is functional. The method in brief: (§3)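 Male Sprague-Dawley rats (275-390 g) received femoral artery and vein catheters under ketamine (150 mg/kg)/acepromazine and recovered for 24 h, tethered, before study conscious. ratANF(99-126) was infused at 450 ng/kg/min iv for 5 h. Baseline blood was drawn at 60 min into the infusion, then compound was given po.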

For assay [18], the system named is Rattus norvegicus. As to the kind of experiment: Plasma ANF Concentration in the Conscious Rat at a dose of 11.7(po)mg/kg at 0.5 h. In kind it is functional. The method in brief:
as §3

In assay [19] the test system is Rattus norvegicus. As to the kind of experiment: Plasma ANF Concentration in the Conscious Rat at a dose of 11.7(po)mg/kg at 2 h. The assay is classed as functional. The method in brief:
as §3

Assay [20] addresses T1, Angiotensin-converting enzyme (Rattus norvegicus). In words: Compound was tested for plasma inhibition of Angiotensin I converting enzyme activity in the conscious rat. Expressed as Inhibition of AI pressor response at 1 hr at a dose of 11.7 mg/kg po. In kind it is organism-based. More on the design: dose 11.7 mg/kg. The method in brief: as §2
For assay [21] the target is unchanged. In words: Compound was tested for plasma inhibition of Angiotensin I converting enzyme activity in the conscious rat. Expressed as Inhibition of AI pressor response at 2 hr at a dose of 11.7 mg/kg po. The assay is classed as organism-based. More on the design: dose 11.7 mg/kg. The method in brief: as §2
Assay [22] shares this target. As to the kind of experiment: Compound was tested for plasma inhibition of Angiotensin I converting enzyme activity in the conscious rat. Expressed as Inhibition of AI pressor response at 4 hr at a dose of 11.7 mg/kg po. The assay is classed as organism-based. More on the design: dose 11.7 mg/kg. The method in brief: as §2
Assay [23] deals with Rattus norvegicus. In words: Plasma ANF Concentration in the Conscious Rat at a dose of 11.7(po)mg/kg at 4 h. The assay is classed as functional. The method in brief: as §3
Assay [24] addresses T1, Angiotensin-converting enzyme (Rattus norvegicus). As to the kind of experiment: Compound was tested for plasma inhibition of Angiotensin I converting enzyme activity in the conscious rat. Expressed as Inhibition of AI pressor response at 6 hr at a dose of 11.7 mg/kg po. More on the design: dose 11.7 mg/kg. In kind it is organism-based. The method in brief: as §1

With `CCOC(=O)Oc1ccc(C[C@H](NC(=O)C2(NC(=O)[C@H](SC(C)=O)C(C)C)CCCC2)C(=O)OCC)cc1`, the inhibition in assay [1] was 25%; in assay [2] it was 21%; in assay [3], 24%; in [4], 28%.

For `CCOC(=O)[C@H](Cc1ccc(OC(=O)c2cccs2)cc1)NC(=O)C1(NC(=O)[C@H](SC(C)=O)C(C)C)CCCC1`, the inhibition in [5] amounted to 36%; in assay [6], 26%; in [7], 37%; in assay [8], 29%.

For the molecule `CCOC(=O)CC(=O)Oc1ccc(C[C@H](NC(=O)C2(NC(=O)[C@H](SC(C)=O)C(C)C)CCCC2)C(=O)OCC)cc1`, the inhibition worked out at 78% in [9], 73% in assay [10], 82% in [11] and 88% in assay [12].

For `CCCCOC(=O)[C@H](Cc1ccc(O)cc1)NC(=O)C1(NC(=O)[C@H](SC(=O)CN2CCCCC2)C(C)C)CCCC1`, the inhibition in assay [5] was 50%; in [6], 26%; in [7], 55%; in assay [8], 65%.

Turning to `CCCOC(=O)[C@H](Cc1ccc(O)cc1)NC(=O)C1(NC(=O)[C@H](SC(C)=O)C(C)C)CCCC1`, the inhibition in [13] came out at 74%; in assay [14], 69%; in assay [15] it was 37%; in assay [16], 19%.

For `COC(=O)[C@H](Cc1ccc(OC)cc1)NC(=O)C1(NC(=O)[C@H](SC(C)=O)C(C)C)CCCC1`, the Control was determined as 337% with Rattus norvegicus [17], 279% in the assay with Rattus norvegicus [18], 263% in the assay with Rattus norvegicus [19] and 342% in the assay with Rattus norvegicus [23]. In addition, the inhibition came out at 97% in [20], 90% in [21], 87% in assay [22] and 78% in assay [24].
